By bioavailability is commonly meant the share of a dose that reaches the circulation, judged against a reference dose that is usually intravenous. One may read the pIC50 as the IC50 on a negative log10 scale, so that one unit is a factor of ten. Usually logD stands for lipophilicity at a set pH, counting ionised and neutral species. As usually defined, the clearance is the rate of elimination divided by the concentration. A word on the Cmax: it is the maximum level reached in the sampled fluid or tissue. For orientation: Tmax means the time from dosing to the highest level. The AUC(0-t) is the area under the concentration-time curve up to a stated or last time point. The term fraction unbound denotes the share of the substance not bound to proteins or other matrix.

pIC50: −log10 of the molar value.

The test system of data set [1] is Rattus norvegicus. Briefly: Anorectic activity in diet-induced obese F344/jcl rat assessed as inhibition of cumulative food intake at 1 mg/kg, po qd administered through repeated dosing for 2 weeks measured during 2 weeks of dosing relative to vehicle-treated control. It is filed as functional. As to conditions: 336 h. The gist of the method:
(§1)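 Male DIO F344/Jcl rats (45 weeks old) on high-fat diet since 5 weeks of age, singly housed, habituated to oral dosing with tap water, grouped by day−1 food intake and body weight. Once-daily oral dosing in 0.5% methylcellulose at 2 mL/kg for 2 weeks, 1−3 h before dark onset, 6 rats/group. Food intake measured every 2 or 3 days; body weight change as % of initial.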

The subject of data set [2] is Rattus norvegicus. Briefly: Antiobesity activity in diet-induced obese F344/jcl rat assessed as reduction in body weight at 1 mg/kg, po qd administered through repeated dosing for 2 weeks measured during 2 weeks of dosing relative to vehicle-treated control. It is filed as functional. Further details: scale not given: the % may be the effect or the level left. The procedure, abridged: as §1

The nature of data set [3]: Plasma concentration in diet-induced obese F344/jcl rat at 10 mg/kg, po administered on day 1 measured 24 hrs post dose. It is filed as ADME, organism-based. The gist of the method: (§2)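 From the DIO F344 rat 2-day feeding study (oral, 0.5% methylcellulose): plasma and brain concentrations taken 24 h after the day-1 dose; brain/plasma ratio from these.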
Data set [4] deals with Plasma. Briefly: Free plasma concentration in diet-induced obese F344/jcl rat at 3 mg/kg, po administered on day 1 measured 24 hrs post dose. As to conditions: in vivo. In kind it is ADME, organism-based. The gist of the method: (§3)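 Plasma level 24 h after day-1 oral dose in DIO F344 rats multiplied by the free fraction measured in DIO rat plasma to give free concentration.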

Data set [5] has as its system Plasma. Nature of the data set: Free plasma concentration in diet-induced obese F344/jcl rat at 10 mg/kg administered after 24 hrs in day 1. As to conditions: in vivo. In kind it is ADME, organism-based. The gist of the method:
as §3

Data set [6] is described as follows: Oral bioavailability in Sprague-Dawley rat at 1 mg/kg, administered through cassette dosing by LC/MS/MS analysis. In kind it is ADME, organism-based. As to conditions: in vivo.
Data set [7] has as its target T1, Melanin-concentrating hormone receptor 1 (Homo sapiens, UniProt Q99705). Briefly: Displacement of [125I]-MCH (4 to19 residues) from human MCHR1 expressed in CHO cell membranes after 1 hr by liquid scintillation counting analysis. The procedure, abridged:
(§4)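 Membranes from MCHR1-expressing CHO cells, homogenized in NaHCO3/EDTA with protease inhibitors, 100000g pellet held at 2 mg/mL protein in 20 mM Tris-HCl pH 7.5, 5 mM EDTA, protease inhibitors.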

Data set [8] deals with Melanin-concentrating hormone receptor 1 (Rattus norvegicus, UniProt P97639). Nature of the data set: Displacement of [125I]-MCH (4 to 19 residues) from rat MCHR1 expressed in CHO cell membranes after 1 hr by liquid scintillation counting analysis. The gist of the method:
as §4

Data set [9] can be described thus: Lipophilicity, log D of the compound at pH 7.4. The note with it: buffer. It is filed as physicochemical. The procedure, abridged:
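Chromatographic HPLC method with UV detection, estimating octanol/buffer partition at pH 7.4.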

Data set [10] deals with T1, Melanin-concentrating hormone receptor 1. It is filed as functional, cell-based, CHO.
The nature of data set [11]: Total clearance in Sprague-Dawley rat at 0.1 mg/kg, iv administered through cassette dosing by LC/MS/MS analysis. It is filed as ADME, organism-based. As to conditions: in vivo. The gist of the method:
(§5)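 Nonfasted male SD rats (8 weeks old, n = 3) given 0.1 mg/kg iv by cassette dosing; plasma deproteinized with acetonitrile, centrifuged, and supernatant concentrations measured by LC/MS/MS.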

A short description of data set [12]: Volume of distribution at steady state in Sprague-Dawley rat at 0.1 mg/kg, iv by LC/MS/MS analysis. The note with it: in vivo, read-out: Vdss. In kind it is ADME, organism-based. The gist of the method: as §5
Data set [13] can be described thus: Cmax in Sprague-Dawley rat at 1 mg/kg, po administered through cassette dosing by LC/MS/MS analysis. It is filed as ADME, organism-based. Also on record: dose 1 mg/kg, route oral. The note with it: in vivo.
Data set [14] in a line: Tmax in Sprague-Dawley rat at 1 mg/kg, po administered through cassette dosing by LC/MS/MS analysis. As to conditions: in vivo. It is filed as ADME, organism-based.
A short description of data set [15]: AUC (0 to 8 hrs) in Sprague-Dawley rat at 1 mg/kg, po administered through cassette dosing by LC/MS/MS analysis. In kind it is ADME, organism-based. Also on record: time < 8 hr, dose 1 mg/kg, route oral. The note with it: in vivo.
The nature of data set [16]: Unbound fraction in po dosed diet-induced obese F344/jcl rat plasma. In kind it is ADME, organism-based.
The nature of data set [17]: Plasma concentration in diet-induced obese F344/jcl rat at 3 mg/kg, po administered on day 1 measured 24 hrs post dose. In kind it is ADME, organism-based. The procedure, abridged: as §2
The nature of data set [18]: Drug uptake in diet-induced obese F344/jcl rat brain at 3 mg/kg, po administered on day 1 measured 24 hrs post dose. It is filed as ADME, organism-based. As to conditions: read-out: Drug uptake. The gist of the method: as §2
Data set [19] is described as follows: Drug uptake in diet-induced obese F344/jcl rat brain at 10 mg/kg, po administered on day 1 measured 24 hrs post dose. It is filed as ADME, organism-based. The procedure, abridged:
as §2

The nature of data set [20]: Ratio of drug level in brain to plasma in diet-induced obese F344/jcl rat at 3 mg/kg, po administered on day 1 measured 24 hrs post dose. It is filed as ADME, organism-based. As to conditions: read-out: BPR. The procedure, abridged: as §2
Data set [21] is described as follows: Ratio of drug level in brain to plasma in diet-induced obese F344/jcl rat at 10 mg/kg, po administered on day 1 measured 24 hrs post dose. In kind it is ADME, organism-based. The note with it: read-out: BPR. The procedure, abridged: as §2
The subject of data set [22] is Rattus norvegicus. Nature of the data set: Antiobesity activity in diet-induced obese F344/jcl rat assessed as reduction in body weight at 3 mg/kg, po qd administered through repeated dosing for 2 weeks measured during 2 weeks of dosing relative to vehicle-treated control. In kind it is functional. Also on record: scale not given: the % may be the effect or the level left. The gist of the method: (§6)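 Male DIO F344/Jcl rats (45 weeks old, high-fat diet), habituated and grouped as for feeding study; once-daily oral dosing in 0.5% methylcellulose at 2 mL/kg for 2 weeks, 1–3 h before dark onset after weighing, n = 6. Body weight change as percent of initial weight, compared with vehicle.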

Data set [23] deals with Rattus norvegicus. Briefly: Antiobesity activity in diet-induced obese F344/jcl rat assessed as reduction in body weight at 10 mg/kg, po qd administered through repeated dosing for 2 weeks measured during 2 weeks of dosing relative to vehicle-treated control. In kind it is functional. Also on record: scale not given: the % may be the effect or the level left. The gist of the method: as §6

Data set [24] has as its system Mus musculus. Nature of the data set: Anorectic activity in po dosed high fat diet fed wild type mouse assessed as reduction of food intake administered for 3 days measured during 3 days of dosing. It is filed as functional, organism-based. The gist of the method: (§7)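 Male MCHR1-deficient and wild-type littermate mice (45 weeks old) on high-fat diet D12451 from 5 weeks, singly housed, acclimated with 0.5 mL tap water dosing, grouped by day −3 to −1 intake and day −1 weight. Oral vehicle (0.5% methylcellulose) or suspension at 10 mL/kg for 3 days, n = 5–6; cumulative 3-day intake; Williams test.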

Data set [25] concerns HepG2. Nature of the data set: Induction of phospholipidosis in human HepG2 cells at 0.6 to 20 uM after 24 hrs by NBD-PE-based fluorometric analysis. In kind it is cell-based. The note with it: hepg2, 24 h. The gist of the method:
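HepG2 cells in DMEM with 5% FBS, precultured 24 h, then exposed 24 h at 37 °C to 60 μM NBD-PE medium plus compound medium (0.6 or 20 μM, added 1:1); amiodarone 10 μM final as reference. NBD-PE uptake fluorescence (ex 485/em 538), blank subtracted, expressed relative to amiodarone; maximum value taken.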

The subject of data set [26] is Mus musculus. Nature of the data set: Effect on food intake in MCHR-deficient high fat diet fed mouse at 10 to 30 mg/kg, po administered for 3 days measured during 3 days of dosing. In kind it is ADME, organism-based. The note with it: in vivo, 72 h. The gist of the method: as §7
The species entered for data set [27] is Rattus norvegicus. Nature of the data set: animal or person. As to conditions: F344/jcl, po, 48 h, read-out: INH.
The species named for data set [28] is Rattus norvegicus. Nature of the data set: animal or person. The note with it: F344/jcl, po, 336 h, read-out: INH.
The species named for data set [29] is Rattus norvegicus. Nature of the data set: animal or person. As to conditions: F344/jcl, po, 48 h, read-out: INH. This is another data set of the same source.
Data set [30] is filed under the species Rattus norvegicus. Nature of the data set: animal or person. The note with it: F344/jcl, po, 336 h, read-out: INH. This is another data set of the same source.

T1 sequence (Q99705 whole entry, the tested form may be a part): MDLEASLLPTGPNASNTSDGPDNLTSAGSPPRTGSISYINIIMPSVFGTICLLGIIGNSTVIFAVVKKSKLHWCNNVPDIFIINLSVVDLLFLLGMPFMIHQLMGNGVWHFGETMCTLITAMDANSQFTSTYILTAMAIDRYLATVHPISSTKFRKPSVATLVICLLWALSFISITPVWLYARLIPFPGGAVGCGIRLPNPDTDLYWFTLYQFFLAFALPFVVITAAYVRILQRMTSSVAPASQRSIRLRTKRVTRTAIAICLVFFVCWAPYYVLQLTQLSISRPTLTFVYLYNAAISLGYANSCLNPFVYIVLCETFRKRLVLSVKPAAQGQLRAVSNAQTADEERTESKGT
Chain of Melanin-concentrating hormone receptor 1 (Rattus norvegicus, UniProt P97639) (P97639 whole entry, the tested form may be a part): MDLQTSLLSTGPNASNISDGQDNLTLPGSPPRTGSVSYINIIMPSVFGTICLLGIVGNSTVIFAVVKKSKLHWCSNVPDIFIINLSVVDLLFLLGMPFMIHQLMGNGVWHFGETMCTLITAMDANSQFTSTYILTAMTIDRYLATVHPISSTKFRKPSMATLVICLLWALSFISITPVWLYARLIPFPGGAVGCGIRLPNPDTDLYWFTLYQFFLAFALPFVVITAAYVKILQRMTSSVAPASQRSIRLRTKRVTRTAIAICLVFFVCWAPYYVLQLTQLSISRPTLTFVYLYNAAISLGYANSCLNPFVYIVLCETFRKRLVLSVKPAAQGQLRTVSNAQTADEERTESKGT

On to `CC(C)CC(N(C)C)C1(c2ccc(Cl)cc2)CCC1` (stereo not given) [SIBUTRAMINE], for which the inhibition in vivo at 1 mg/kg in data set [1] was 21.5%. Moreover, the Activity in [2] was determined as 3.4%.
Take `Cc1c(C2CC2)nc2ccc(-n3ccc(OCc4ccc(Cl)cc4)cc3=O)cn12`: the concentration at 24 h in data set [3] worked out at 1350 ng/mL; in data set [17], 351 ng/mL; in [18] it was 218 ng/g; in data set [19], 841 ng/g. In addition, the figures for the “Cp(f)” value in [4] and in data set [5] were 17.2 nM and 66.5 nM, respectively. The molecule further returned a bioavailability in data set [6] of 58%. The pIC50 in data set [7] was 7.59; in data set [8], 7.70; in [10], 7.64. Besides, in [9], the logD was 3.2. Further, the clearance in data set [11] was 5.2 mL/min/kg. The Vd in data set [12] was 1.05 L/kg. Further, the Cmax in data set [13] was found to be 313 ng/mL. The Tmax in [14] came out at 2 h. This molecule had an AUC(0-t) at 8 h in data set [15] of 1880 ng·h/mL. In [16], this molecule registered a fraction unbound of 0.02. Moreover, the Kp at 24 h stood at 0.61 in data set [20] and 0.62 in data set [21]. Moreover, the Activity is 3.7% in data set [22]; 8.6% in data set [23]; “Dose-dependent effect” in data set [24]; “Non-toxic” in data set [25]; “Non-toxic” in [26]. Further, the inhibition in vivo at 3 mg/kg in [27] stood at 15%; in data set [30], 15.4%. The inhibition in vivo at 10 mg/kg in data set [28] came to 36.2%; in data set [29], 29.6%.

Values taken from ChEMBL document CHEMBL3769308, “Melanin-Concentrating Hormone Receptor 1 Antagonists Lacking an Aliphatic Amine: Synthesis and Structure-Activity Relationships of Novel 1-(Imidazo[1,2-a]pyridin-6-yl)pyridin-2(1H)-one Derivatives” (J Med Chem, 2016).
